In ChEMBL document CHEMBL4190276, “Design, synthesis and evaluation of coumarin-pargyline hybrids as novel dual inhibitors of monoamine oxidases and amyloid-β aggregation for the treatment of Alzheimer's disease” (Eur J Med Chem, 2017):

Target: T1, Amine oxidase [flavin-containing] A (Homo sapiens, UniProt P21397)
T1 sequence (P21397 whole entry): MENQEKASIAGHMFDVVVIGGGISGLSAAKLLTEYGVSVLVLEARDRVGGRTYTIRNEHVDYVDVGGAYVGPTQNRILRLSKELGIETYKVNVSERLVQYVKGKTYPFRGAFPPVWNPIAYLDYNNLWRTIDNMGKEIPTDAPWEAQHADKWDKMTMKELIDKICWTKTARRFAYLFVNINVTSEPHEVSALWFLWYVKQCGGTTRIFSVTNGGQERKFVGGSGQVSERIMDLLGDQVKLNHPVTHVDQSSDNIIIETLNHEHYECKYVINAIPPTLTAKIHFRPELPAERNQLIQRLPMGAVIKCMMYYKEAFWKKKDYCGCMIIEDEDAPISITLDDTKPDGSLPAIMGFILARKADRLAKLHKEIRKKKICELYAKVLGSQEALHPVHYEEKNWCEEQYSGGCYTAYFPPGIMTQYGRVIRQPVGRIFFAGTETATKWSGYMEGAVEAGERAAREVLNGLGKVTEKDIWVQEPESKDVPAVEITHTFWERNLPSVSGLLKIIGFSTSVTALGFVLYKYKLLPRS
Experiment: Inhibition of recombinant human MAO-A using p-tyramine as substrate preincubated for 15 mins followed by substrate addition measured after 20 mins by amplex red reagent based fluorescence assay
Conditions: not given

Row | IC50 [µM] | SMILES
1 | 60 | C#CCN(CCCOc1ccc2ccc(=O)oc2c1)Cc1ccc(OC)cc1
2 | 70 | C#CCN(CCOc1ccc2ccc(=O)oc2c1)Cc1ccc(C(C)C)cc1
3 | 55 | C#CCN(CCOc1ccc2ccc(=O)oc2c1)Cc1ccc(OC)cc1
4 | 89.5 | C#CCN(CCOc1ccc2ccc(=O)oc2c1)Cc1ccccc1
5 | 35.4 | C#CCN(CCCCOc1ccc2ccc(=O)oc2c1)Cc1ccc(C(C)C)cc1
6 | 72.1 | C#CCN(CCOc1ccc2ccc(=O)oc2c1)Cc1cccc(OC)c1
7 | 53.3 | C#CCN(CCOc1ccc2ccc(=O)oc2c1)Cc1cccc(F)c1
8 | 69.9 | C#CCN(C)CCOc1ccc2ccc(=O)oc2c1
9 | 69.1 | C#CCN(CCCCOc1ccc2ccc(=O)oc2c1)Cc1cccc(F)c1
10 | 93.2 | C#CCN(CCCCOc1ccc2ccc(=O)oc2c1)Cc1ccc(F)c(F)c1
11 | 77.4 | C#CCN(CCCOc1ccc2ccc(=O)oc2c1)Cc1ccc(C(C)C)cc1

Target: T2, Amine oxidase [flavin-containing] B (Homo sapiens, UniProt P27338)
T2 sequence (P27338 whole entry): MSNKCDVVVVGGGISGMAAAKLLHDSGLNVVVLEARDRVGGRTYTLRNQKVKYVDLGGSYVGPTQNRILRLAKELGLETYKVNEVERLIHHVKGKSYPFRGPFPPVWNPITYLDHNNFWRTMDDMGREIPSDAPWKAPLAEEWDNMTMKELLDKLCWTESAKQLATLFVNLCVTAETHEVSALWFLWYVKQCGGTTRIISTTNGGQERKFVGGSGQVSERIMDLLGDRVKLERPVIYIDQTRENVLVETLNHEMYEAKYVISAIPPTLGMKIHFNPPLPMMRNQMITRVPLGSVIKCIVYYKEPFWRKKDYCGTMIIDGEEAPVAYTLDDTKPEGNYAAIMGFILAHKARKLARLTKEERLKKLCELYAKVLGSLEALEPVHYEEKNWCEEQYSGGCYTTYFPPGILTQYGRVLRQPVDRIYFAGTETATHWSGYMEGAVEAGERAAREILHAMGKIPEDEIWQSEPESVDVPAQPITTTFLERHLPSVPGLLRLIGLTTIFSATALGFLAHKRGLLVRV
Experiment: Inhibition of recombinant human MAO-B using p-tyramine as substrate preincubated for 15 mins followed by substrate addition measured after 20 mins by amplex red reagent based fluorescence assay
Conditions: not given

Row | IC50 [µM] | SMILES
12 | 6.08 | C#CCN(CCCOc1ccc2ccc(=O)oc2c1)Cc1ccc(OC)cc1
13 | 6.96 | C#CCN(CCOc1ccc2ccc(=O)oc2c1)Cc1ccc(C(C)C)cc1
14 | 3.51 | C#CCN(CCOc1ccc2ccc(=O)oc2c1)Cc1ccc(OC)cc1
15 | 8.3 | C#CCN(CCOc1ccc2ccc(=O)oc2c1)Cc1ccccc1
16 | 3.5 | C#CCN(CCCCOc1ccc2ccc(=O)oc2c1)Cc1ccc(C(C)C)cc1
17 | 7.01 | C#CCN(CCOc1ccc2ccc(=O)oc2c1)Cc1cccc(OC)c1
18 | 5.53 | C#CCN(CCOc1ccc2ccc(=O)oc2c1)Cc1cccc(F)c1
19 | 1.1 | C#CCN(C)CCOc1ccc2ccc(=O)oc2c1
20 | 1.55 | C#CCN(CCCCOc1ccc2ccc(=O)oc2c1)Cc1cccc(F)c1
21 | 2.37 | C#CCN(CCCCOc1ccc2ccc(=O)oc2c1)Cc1ccc(F)c(F)c1
22 | 7.58 | C#CCN(CCCOc1ccc2ccc(=O)oc2c1)Cc1ccc(C(C)C)cc1

Species on record: Homo sapiens
Experiment: Selectivity index, ratio of IC50 for recombinant human MAO-A to IC50 for recombinant human MAO-B
Conditions: not given
Method in brief: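 Commercial human MAO-A (1.1 μg protein) and MAO-B (7.5 μg protein) adjusted to equal velocity (165 pmol p-tyramine/min). Compounds from 10 mM DMSO stock diluted in 0.05 M potassium phosphate, pH 7.4. Preincubated with enzyme 15 min at 37 °C in the dark; 200 μM Amplex Red, 2 U/mL HRP, 2 mM p-tyramine added for 20 min at 37 °C.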

Row | Ratio IC50 | SMILES
23 | 9.87 | C#CCN(CCCOc1ccc2ccc(=O)oc2c1)Cc1ccc(OC)cc1
24 | 10.1 | C#CCN(CCOc1ccc2ccc(=O)oc2c1)Cc1ccc(C(C)C)cc1
25 | 15.7 | C#CCN(CCOc1ccc2ccc(=O)oc2c1)Cc1ccc(OC)cc1
26 | 10.8 | C#CCN(CCOc1ccc2ccc(=O)oc2c1)Cc1ccccc1
27 | 10.1 | C#CCN(CCCCOc1ccc2ccc(=O)oc2c1)Cc1ccc(C(C)C)cc1
28 | 10.3 | C#CCN(CCOc1ccc2ccc(=O)oc2c1)Cc1cccc(OC)c1
29 | 9.64 | C#CCN(CCOc1ccc2ccc(=O)oc2c1)Cc1cccc(F)c1
30 | 63.4 | C#CCN(C)CCOc1ccc2ccc(=O)oc2c1
31 | 44.6 | C#CCN(CCCCOc1ccc2ccc(=O)oc2c1)Cc1cccc(F)c1
32 | 39.4 | C#CCN(CCCCOc1ccc2ccc(=O)oc2c1)Cc1ccc(F)c(F)c1
33 | 10.2 | C#CCN(CCCOc1ccc2ccc(=O)oc2c1)Cc1ccc(C(C)C)cc1

Target: Amyloid-beta precursor protein (Homo sapiens) (UniProt P05067)
Sequence (P05067 whole entry): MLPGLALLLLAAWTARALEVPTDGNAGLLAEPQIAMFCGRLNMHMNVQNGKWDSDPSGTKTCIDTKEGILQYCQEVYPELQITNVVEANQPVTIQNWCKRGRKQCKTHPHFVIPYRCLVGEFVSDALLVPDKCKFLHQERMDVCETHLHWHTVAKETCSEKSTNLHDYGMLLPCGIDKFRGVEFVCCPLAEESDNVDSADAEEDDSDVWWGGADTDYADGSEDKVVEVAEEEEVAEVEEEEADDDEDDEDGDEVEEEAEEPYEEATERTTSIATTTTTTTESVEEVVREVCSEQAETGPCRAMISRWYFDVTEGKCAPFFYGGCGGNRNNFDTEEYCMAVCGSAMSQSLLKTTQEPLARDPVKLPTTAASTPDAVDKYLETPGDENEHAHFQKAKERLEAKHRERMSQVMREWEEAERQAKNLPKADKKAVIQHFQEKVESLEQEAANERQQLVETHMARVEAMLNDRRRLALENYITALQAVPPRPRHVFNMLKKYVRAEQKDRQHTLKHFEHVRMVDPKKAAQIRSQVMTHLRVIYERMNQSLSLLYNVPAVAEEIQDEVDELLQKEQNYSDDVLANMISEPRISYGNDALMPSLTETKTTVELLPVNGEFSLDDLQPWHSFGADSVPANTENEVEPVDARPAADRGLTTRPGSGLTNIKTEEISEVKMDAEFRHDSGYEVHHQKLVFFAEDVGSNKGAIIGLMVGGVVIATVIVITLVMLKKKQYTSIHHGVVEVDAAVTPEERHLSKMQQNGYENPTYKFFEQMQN
Experiment: Inhibition of self-induced Amyloid beta (1 to 42) (unknown origin) aggregation at 25 uM after 48 hrs by thioflavin T-based fluorometric assay relative to control
Conditions: not given
Method in brief: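 Aβ1-42 stock (2000 μM in 1% ammonium hydroxide) diluted in 50 mM phosphate pH 7.4. Peptide (final 25 μM) incubated with or without compound (25 μM) at 37 °C for 48 h. Then diluted in 50 mM glycine-NaOH pH 8.0 containing 5 μM thioflavin T, read after 5 min (ex 446/em 490 nm). Inhibition = (1 − IFi/IFc) × 100 after blank subtraction. Mean ± SD of three independent experiments.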

Row | inhibition [%] | SMILES
34 | 36.4 | C#CCN(C)CCOc1ccc2ccc(=O)oc2c1
35 | 30.6 | C#CCN(CCCCOc1ccc2ccc(=O)oc2c1)Cc1ccc(F)c(F)c1

System: not listed separately
Experiment: Permeability of the compound in PBS/EtOH at […] after 16 hrs by PAMPA
Type: ADME
Conditions: read-out: Peff

Row | SMILES | Papp at 16 h [×10⁻⁶ cm/s]
36 | CCn1cc(C(=O)O)c(=O)c2cc(F)c(N3CCNC(C)C3)c(F)c21 (stereo unspecified) [LOMEFLOXACIN] | 1.05
37 | C[C@]12CC[C@@H]3c4ccc(O)cc4CC[C@H]3[C@@H]1CC[C@@H]2O [ESTRADIOL] | 8

System: Mus musculus
Experiment: Acute toxicity in Kunming mouse assessed as mortality at 2.4 mmol/kg, po administered as single dose via gavage measured continuously for first 4 hrs, intermittently for next 24 hrs and occasionally thereafter for 14 days
Type: organism-based
Conditions: in vivo
Method in brief: (§1)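 Male KM mice (22 days old, 18–20 g), 15 in total, randomly split into 3 groups of 5. Kept on a 12 h light/dark cycle at 20-22 °C and 60-70% humidity, fasted overnight with free water. Single oral dose of 2.4 mmol/kg suspended in 0.5% CMC-Na. Mortality, behaviour, water and food intake, and body weight followed over 14 days.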

Row | SMILES | Activity
38 | C#CCN(C)Cc1ccccc1 [PARGYLINE] | Non-Toxic

System: Mus musculus
Experiment: Acute toxicity in Kunming mouse assessed as abnormal change in water consumption at 2.4 mmol/kg, po administered as single dose via gavage measured continuously for first 4 hrs, intermittently for next 24 hrs and occasionally thereafter for 14 days
Type: organism-based
Conditions: in vivo
Method in brief: as §1

Row | SMILES | Activity
39 | C#CCN(C)Cc1ccccc1 [PARGYLINE] | Non-Toxic

System: Mus musculus
Experiment: Acute toxicity in Kunming mouse assessed as abnormal change in food consumption at 2.4 mmol/kg, po administered as single dose via gavage measured continuously for first 4 hrs, intermittently for next 24 hrs and occasionally thereafter for 14 days
Type: organism-based
Conditions: in vivo
Method in brief: as §1

Row | SMILES | Activity
40 | C#CCN(C)Cc1ccccc1 [PARGYLINE] | Non-Toxic

System: Mus musculus
Experiment: Acute toxicity in Kunming mouse assessed as abnormal change in body weight at 2.4 mmol/kg, po administered as single dose via gavage measured continuously for first 4 hrs, intermittently for next 24 hrs and occasionally thereafter for 14 days
Type: organism-based
Conditions: in vivo
Method in brief: as §1

Row | SMILES | Activity
41 | C#CCN(C)Cc1ccccc1 [PARGYLINE] | Non-Toxic

System: Mus musculus
Experiment: Cardiotoxicity in Kunming mouse at 2.4 mmol/kg, po administered as single dose via gavage measured continuously for first 4 hrs, intermittently for next 24 hrs and occasionally thereafter for 14 days by […]
Type: toxicity, organism-based
Conditions: in vivo
Method in brief: (§2)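 Male KM mice (18–20 g) received a single oral 2.4 mmol/kg dose in 0.5% CMC-Na suspension after an overnight fast. All animals were sacrificed on day 14 after dosing, and heart, liver and kidneys were examined macroscopically for damage.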

Row | SMILES | Activity
42 | C#CCN(C)Cc1ccccc1 [PARGYLINE] | Non-Toxic

System: Mus musculus
Experiment: Hepatotoxicity in Kunming mouse at 2.4 mmol/kg, po administered as single dose via gavage measured continuously for first 4 hrs, intermittently for next 24 hrs and occasionally thereafter for 14 days by […]
Type: toxicity, organism-based
Conditions: in vivo
Method in brief: as §2

Row | SMILES | Activity
43 | C#CCN(C)Cc1ccccc1 [PARGYLINE] | Non-Toxic

System: Mus musculus
Experiment: Nephrotoxicity in Kunming mouse at 2.4 mmol/kg, po administered as single dose via gavage measured continuously for first 4 hrs, intermittently for next 24 hrs and occasionally thereafter for 14 days […]
Type: toxicity, organism-based
Conditions: in vivo
Method in brief: as §2

Row | SMILES | Activity
44 | C#CCN(C)Cc1ccccc1 [PARGYLINE] | Non-Toxic

System: Mus musculus
Experiment: Acute toxicity in Kunming mouse assessed as effect on serum AST level at 2.4 mmol/kg, po administered as single dose via gavage measured continuously for first 4 hrs, intermittently for next 24 hrs and occasionally thereafter for 14 days
Type: organism-based
Conditions: in vivo
Method in brief: (§3)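 Male KM mice (18–20 g), fasted overnight, given one oral 2.4 mmol/kg dose suspended in 0.5% CMC-Na. On day 14, orbital blood was collected before decapitation and serum AST and ALT activities measured against a control group. Mean ± SD of three independent experiments.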

Row | SMILES | Activity
45 | C#CCN(C)Cc1ccccc1 [PARGYLINE] | Non-Toxic

System: Mus musculus
Experiment: Acute toxicity in Kunming mouse assessed as effect on serum ALT level at 2.4 mmol/kg, po administered as single dose via gavage measured continuously for first 4 hrs, intermittently for next 24 hrs and occasionally thereafter for 14 days
Type: organism-based
Conditions: in vivo
Method in brief: as §3

Row | SMILES | Activity
46 | C#CCN(C)Cc1ccccc1 [PARGYLINE] | Non-Toxic
